# Results as given in ChEMBL document CHEMBL1127555, “Novel (4-phenylpiperidinyl)- and (4-phenylpiperazinyl)alkyl-spaced esters of 1-phenylcyclopentanecarboxylic acids as potent sigma-selective compounds” (J Med Chem, 1994).
# pKi: −log10 of the molar value.
# How the values were obtained:
# [1] = target: Sigma 2 receptor; assay: The compound was evaluated for affinity at sigma-2 site by inhibition of [3H]1,3-di(2-tolyl)guanidine (DTG) binding in guinea pig brain; parameters: species or system Cavia porcellus
# Summary of the method: (§1)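 Final [3H]DTG 4 nM with varied test concentrations. Incubation 25 °C for 90 min. PEI-soaked GF/B filtration, scintillation counting. Ki from EBDA/LIGAND, at least three determinations in triplicate.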
# [2] = target: T1, Glutamate NMDA receptor (Rattus norvegicus) (UniProt P35439+Q00959+Q00960+Q00961+Q62645+Q8VHN2+Q9R1M7); assay: Binding affinity was measured against N-methyl-D-aspartate (NMDA) receptor in rat using [3H]CGS-19,755 as radioligand at 10 uM
# [3] = target: T2, D(1A) dopamine receptor (Rattus norvegicus, UniProt P18901); assay: Binding affinity was measured against dopamine receptor D1 in rat using [3H]SCH-23390 as radioligand
# T2 sequence (P18901 whole entry): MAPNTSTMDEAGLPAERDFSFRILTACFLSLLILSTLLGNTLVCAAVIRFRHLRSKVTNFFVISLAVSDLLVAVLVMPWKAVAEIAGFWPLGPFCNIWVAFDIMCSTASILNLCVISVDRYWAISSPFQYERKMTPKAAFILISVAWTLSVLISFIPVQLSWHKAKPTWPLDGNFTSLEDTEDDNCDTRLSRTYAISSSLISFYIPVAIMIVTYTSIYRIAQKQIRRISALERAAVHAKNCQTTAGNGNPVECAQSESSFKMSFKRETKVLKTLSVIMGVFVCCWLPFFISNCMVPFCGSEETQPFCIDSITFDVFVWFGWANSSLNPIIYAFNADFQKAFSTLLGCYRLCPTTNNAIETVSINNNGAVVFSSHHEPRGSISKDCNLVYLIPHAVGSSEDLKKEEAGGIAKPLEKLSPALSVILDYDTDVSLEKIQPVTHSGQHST
# [4] = target: T3, D(2) dopamine receptor (Rattus norvegicus, UniProt P61169); assay: Binding affinity was measured against dopamine (D2) receptor in rat using [3H]spiperone as radioligand
# T3 sequence (P61169 whole entry): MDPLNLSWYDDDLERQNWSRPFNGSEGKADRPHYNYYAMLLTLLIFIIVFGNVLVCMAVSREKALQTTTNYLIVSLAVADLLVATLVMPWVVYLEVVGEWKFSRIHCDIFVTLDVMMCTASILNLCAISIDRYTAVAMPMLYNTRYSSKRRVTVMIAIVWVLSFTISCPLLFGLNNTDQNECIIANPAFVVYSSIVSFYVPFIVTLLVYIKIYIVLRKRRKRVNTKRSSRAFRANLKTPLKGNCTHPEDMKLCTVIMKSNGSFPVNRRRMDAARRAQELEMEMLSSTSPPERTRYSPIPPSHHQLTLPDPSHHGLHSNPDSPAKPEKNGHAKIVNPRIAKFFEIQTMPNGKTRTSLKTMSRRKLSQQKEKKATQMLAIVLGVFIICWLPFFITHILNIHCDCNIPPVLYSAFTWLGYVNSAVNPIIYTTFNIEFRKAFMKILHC
# [5] = target: T1, Glutamate NMDA receptor (Rattus norvegicus); assay: Binding affinity was measured against phencyclidine (PCP) receptor in rat using [3H]-TCP as radioligand at 10 uM
# [6] = target: Sigma 2 receptor; assay: Affinity at sigma-2 site by inhibition of [3H]1,3-di(2-tolyl)guanidine (DTG) binding in guinea pig brain.; parameters: species or system Cavia porcellus; summary of the method: as §1
# [7] = Binding affinity for sigma-1 site over dopamine receptor D1 in rat using [3H]SCH-23390 as radioligand
# [8] = Binding affinity for sigma-1 site over dopamine (D2) receptor in rat using [3H]spiperone as radioligand
# [9] = target: Opioid receptor (Rattus norvegicus) (UniProt P33533+P34975+P33535); assay: Binding affinity was measured as selectivity for sigma-1 site over opioid receptor in rat using [3H]naloxone as radioligand at 10 uM
# Sequence of Opioid receptor (Rattus norvegicus) (P33533 whole entry, looked up): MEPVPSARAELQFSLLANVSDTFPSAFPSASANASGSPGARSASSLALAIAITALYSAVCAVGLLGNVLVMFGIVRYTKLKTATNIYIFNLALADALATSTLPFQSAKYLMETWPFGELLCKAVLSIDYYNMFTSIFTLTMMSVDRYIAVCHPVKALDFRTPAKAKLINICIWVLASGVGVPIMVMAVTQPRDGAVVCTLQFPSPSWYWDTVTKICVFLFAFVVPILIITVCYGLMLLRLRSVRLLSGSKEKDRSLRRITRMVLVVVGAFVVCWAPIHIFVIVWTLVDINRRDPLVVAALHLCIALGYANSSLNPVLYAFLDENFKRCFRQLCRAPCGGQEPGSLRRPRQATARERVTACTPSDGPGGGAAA
# Sequence of Opioid receptor (Rattus norvegicus) (P33535 whole entry, looked up): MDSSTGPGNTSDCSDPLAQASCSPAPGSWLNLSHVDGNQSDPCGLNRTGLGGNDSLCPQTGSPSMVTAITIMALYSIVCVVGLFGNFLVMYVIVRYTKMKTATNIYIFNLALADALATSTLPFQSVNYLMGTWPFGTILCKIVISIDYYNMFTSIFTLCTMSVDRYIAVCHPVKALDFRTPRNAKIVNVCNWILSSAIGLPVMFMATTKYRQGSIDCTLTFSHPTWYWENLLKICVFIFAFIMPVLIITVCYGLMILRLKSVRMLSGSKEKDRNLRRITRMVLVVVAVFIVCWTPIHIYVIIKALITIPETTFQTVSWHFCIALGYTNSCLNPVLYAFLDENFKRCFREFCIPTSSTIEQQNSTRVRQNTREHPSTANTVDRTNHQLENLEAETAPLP
# Sequence of Opioid receptor (Rattus norvegicus) (P34975 whole entry, looked up): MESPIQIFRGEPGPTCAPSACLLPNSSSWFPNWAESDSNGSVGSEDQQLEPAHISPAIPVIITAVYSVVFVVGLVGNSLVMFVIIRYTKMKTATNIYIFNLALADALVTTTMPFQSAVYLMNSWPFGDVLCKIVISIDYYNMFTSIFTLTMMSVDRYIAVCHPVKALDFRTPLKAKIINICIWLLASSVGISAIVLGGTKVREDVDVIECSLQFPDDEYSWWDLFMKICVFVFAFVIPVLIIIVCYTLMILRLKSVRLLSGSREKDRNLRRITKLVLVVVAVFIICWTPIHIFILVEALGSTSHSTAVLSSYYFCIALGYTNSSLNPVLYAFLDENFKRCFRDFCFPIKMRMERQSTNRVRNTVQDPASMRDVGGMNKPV
# [10] = target: T1, Glutamate NMDA receptor (Rattus norvegicus); assay: Binding affinity was measured as selectivity for sigma-1 site over phencyclidine (PCP) receptor in rat using [3H]TCP as radioligand at 10 uM
# [11] = target: T3, D(2) dopamine receptor; assay: Iodo derivative shows a potent sigma binding ligand, had some affinity for D2 site in rat
# [12] = target: T1, Glutamate NMDA receptor (Rattus norvegicus); assay: Binding affinity was measured as selectivity for sigma-1 site over N-methyl-D-aspartate (NMDA) receptor in rat using [3H]CGS-19,755 as radioligand at 10 uM
# [13] = target: T4, Muscarinic acetylcholine receptor M1 (Rattus norvegicus, UniProt P08482); assay: Binding affinity was measured as selectivity for sigma-1 site over muscarinic (M1) receptor in rat
# T4 sequence (P08482 whole entry): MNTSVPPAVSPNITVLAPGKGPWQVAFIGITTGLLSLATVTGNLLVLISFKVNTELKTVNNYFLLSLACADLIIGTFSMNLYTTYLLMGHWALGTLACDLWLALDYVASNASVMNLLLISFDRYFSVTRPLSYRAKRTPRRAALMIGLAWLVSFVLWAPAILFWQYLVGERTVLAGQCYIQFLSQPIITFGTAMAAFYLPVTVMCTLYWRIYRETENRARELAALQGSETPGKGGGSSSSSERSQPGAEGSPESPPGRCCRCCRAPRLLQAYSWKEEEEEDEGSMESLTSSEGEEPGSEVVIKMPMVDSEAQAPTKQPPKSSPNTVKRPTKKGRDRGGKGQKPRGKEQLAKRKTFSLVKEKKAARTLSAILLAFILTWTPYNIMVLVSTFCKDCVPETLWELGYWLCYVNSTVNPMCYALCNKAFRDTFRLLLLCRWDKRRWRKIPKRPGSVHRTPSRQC
# [14] = target: T5, Muscarinic acetylcholine receptor M2 (Rattus norvegicus, UniProt P10980); assay: (§2) Binding affinity was measured as selectivity for sigma 1 site over muscarinic (M2) receptor at 10 uM in rat using [3H]QN as radioligand
# T5 sequence (P10980 whole entry): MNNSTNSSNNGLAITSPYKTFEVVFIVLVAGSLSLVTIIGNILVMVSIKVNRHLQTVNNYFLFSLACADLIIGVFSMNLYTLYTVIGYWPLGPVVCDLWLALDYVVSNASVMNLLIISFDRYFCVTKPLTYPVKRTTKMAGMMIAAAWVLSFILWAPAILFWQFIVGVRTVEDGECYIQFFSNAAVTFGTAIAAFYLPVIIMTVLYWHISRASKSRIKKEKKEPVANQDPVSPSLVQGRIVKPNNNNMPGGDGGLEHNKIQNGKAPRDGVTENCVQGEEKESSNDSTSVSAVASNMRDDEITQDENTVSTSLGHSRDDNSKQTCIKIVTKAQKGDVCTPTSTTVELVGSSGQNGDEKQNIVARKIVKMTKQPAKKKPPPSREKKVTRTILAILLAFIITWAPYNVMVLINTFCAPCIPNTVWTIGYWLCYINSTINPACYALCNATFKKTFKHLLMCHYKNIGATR
# Summary of the method: (§3)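 Muscarinic binding, M1 in rat cortex with [3H]pirenzepine 0.5 nM and M2 in rat heart with [3H]QNB 0.05 nM.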
# [15] = target: T6, Opioid receptor (Rattus norvegicus, UniProt P33533+P34975+P33535); assay: Binding affinity was measured as selectivity for sigma-1 site over opioid receptor in rat using [3H]naloxone as radioligand
# [16] = target: Glutamate NMDA receptor; assay: Binding affinity was measured as selectivity for sigma-1 site over phencyclidine (PCP) receptor in rat using [3H]TCP as radioligand
# [17] = target: T2, D(1A) dopamine receptor; assay: The nitro derivative RLH-033 shows significant selectivity for the [3H]-(=)-PENT site over […] in rat using [3H]SCH-23390 as radioligand
# [18] = target: T4, Muscarinic acetylcholine receptor M1; assay: Binding affinity was measured as selectivity for sigma-1 site over muscarinic (M1) receptor in rat using [3H]pirenzepine as radioligand
# [19] = target: T4, Muscarinic acetylcholine receptor M1; assay: The nitro derivative RLH-033 shows significant selectivity for the [3H]-(=)-PENT site over muscarinic 1 in rat using [3H]pirenzepine as radioligand
# [20] = target: T5, Muscarinic acetylcholine receptor M2; assay: The nitro derivative RLH-033 shows significant selectivity for the [3H]-(=)-PENT site over muscarinic 2 in rat using [3H]QN as radioligand
# [21] = target: T3, D(2) dopamine receptor; assay: The nitro derivative RLH-033 shows significant selectivity for the [3H]-(=)-PENT site over dopamine 2 in rat using [3H]SCH-23390 as radioligand
# [22] = target: T7, Muscarinic acetylcholine receptor M2 (Rattus norvegicus) (UniProt P10980); assay: as §2; summary of the method: as §3
# T7 sequence (whole entry): T5 sequence (P10980 whole entry)
# [23] = target: T5, Muscarinic acetylcholine receptor M2; assay: Binding affinity was measured against muscarinic (M2) receptor at 10 uM in rat using [3H]QN as radioligand
# [24] = target: T4, Muscarinic acetylcholine receptor M1; assay: Binding affinity was measured against muscarinic (M1) receptor in rat using [3H]pirenzepine as radioligand
# [25] = target: T6, Opioid receptor; assay: Binding affinity was measured against opioid receptor in rat using [3H]naloxone as radioligand
# [26] = target: Glutamate NMDA receptor; assay: Binding affinity was measured against phencyclidine (PCP) receptor in rat using [3H]TCP as radioligand
smiles,measurement,setting,value
O=C(OCCCN1CCC(c2ccccc2)CC1)C1(c2ccc([N+](=O)[O-])cc2)CCCC1,pKi,[1],9.06
O=C(OCCN1CCN(c2ccccc2)CC1)C1(c2ccc(Cl)cc2)CCCC1,pKi,[1],6.12
O=C(CCCN1CCC(O)(c2ccc(Cl)cc2)CC1)c1ccc(F)cc1,inhibition,[2],25%
CCN(CC)CCOC(=O)C1(c2ccccc2)CCCC1,pKi,[3],< 6.00
same,pKi,[4],< 6.30
same,inhibition,[2],19%
same,inhibition,[5],11%
same,pKi,[6],6.18
O=C(OCCN1CCN(c2ccccc2)CC1)C1(c2ccc(I)cc2)CCCC1,pKi,[7],6.19
same,pKi,[8],6.67
same,inhibition,[9],25%
same,inhibition,[10],7%
same,pKi,[1],6.53
O=C(OCCN1CCC(c2ccccc2)CC1)C1(c2ccc(I)cc2)CCCC1,pKi,[7],< 6.00
same,pKi,[11],7.26
same,inhibition,[9],25%
same,inhibition,[10],8%
same,pKi,[1],7.28
Cc1ccccc1NC(=N)Nc1ccccc1C,pKi,[7],< 5.30
same,pKi,[8],< 5.30
same,inhibition,[12],0%
same,pKi,[13],6.13
same,pKi,[14],5.53
same,Ki,[15],3950 nM
same,pKi,[16],5.17
O=C(OCCCN1CCC(c2ccccc2)CC1)C1(c2ccccc2)CCCC1,pKi,[7],5.00
same,pKi,[8],5.92
same,pKi,[13],6.77
same,pKi,[14],6.17
same,pKi,[1],8.93
O=C(OCCN1CCC(c2ccccc2)CC1)C1(c2ccc([N+](=O)[O-])cc2)CCCC1,pKi,[7],5.54
same,pKi,[17],< 4.24
same,pKi,[8],6.46
same,inhibition,[12],12%
same,pKi,[18],6.06
same,pKi,[19],< 4.75
same,pKi,[14],5.77
same,pKi,[20],< 4.47
same,inhibition,[9],42%
same,inhibition,[10],7%
same,pKi,[1],8.41
same,pKi,[21],< 5.15
O=C(OCCCCCCN1CCC(c2ccccc2)CC1)C1(c2ccccc2)CCCC1,pKi,[1],8.73
O=C(OCCCN1CCC(c2ccccc2)CC1)C1(c2ccc(I)cc2)CCCC1,pKi,[1],8.19
O=C(OCCCN1CCC(c2ccccc2)CC1)C1(c2ccc(Cl)cc2)CCCC1,pKi,[1],8.36
O=C(OCCN1CCC(c2ccccc2)CC1)C1(c2ccccc2)CCCC1,pKi,[7],5.31
same,pKi,[8],5.96
same,inhibition,[12],15%
same,inhibition,[22],20%
same,pKi,[18],6.77
same,inhibition,[9],63%
same,inhibition,[10],8%
same,pKi,[1],7.28
COc1ccc(C2(C(=O)OCCCN3CCC(c4ccccc4)CC3)CCCC2)cc1,pKi,[7],5.22
same,pKi,[8],6.00
same,pKi,[1],8.77
O=C(OCCN1CCC(c2ccccc2)CC1)C1(c2ccc(Cl)cc2)CCCC1,pKi,[1],7.62
O=C(OCCCCN1CCC(c2ccccc2)CC1)C1(c2ccccc2)CCCC1,pKi,[7],5.51
same,pKi,[8],6.33
same,pKi,[1],9.16
O=C(OCCN1CCN(c2ccccc2)CC1)C1(c2ccc([N+](=O)[O-])cc2)CCCC1,pKi,[7],6.00
same,pKi,[8],6.30
same,inhibition,[12],19%
same,inhibition,[9],25%
same,inhibition,[10],10%
same,pKi,[1],7.52
COc1ccc2c(c1)[C@]13CCCC[C@@H]1[C@H](C2)N(C)CC3 [DEXTROMETHORPHAN],inhibition,[2],2%
same,pKi,[23],< 5.00
O=C(OCCN1CCN(c2ccccc2)CC1)C1(c2ccccc2)CCCC1,pKi,[8],< 6.30
same,inhibition,[12],7%
same,inhibition,[22],98%
same,pKi,[13],5.83
same,inhibition,[9],43%
same,inhibition,[10],1%
same,pKi,[1],6.16
O=C(OCCCCCN1CCC(c2ccccc2)CC1)C1(c2ccccc2)CCCC1,pKi,[1],8.98
N#Cc1ccc(C2(C(=O)OCCN3CCC(c4ccccc4)CC3)CCCC2)cc1,pKi,[7],< 6.00
same,pKi,[8],6.71
same,pKi,[1],7.57
"CC(C)=CCN1CC[C@]2(C)c3cc(O)ccc3C[C@H]1[C@H]2C (single isomer, unassigned) [(+)-PENTAZOCINE]",pKi,[3],< 5.30
same,pKi,[4],< 5.30
same,pKi,[24],6.65
same,pKi,[23],6.28
same,Ki,[25],651 nM
same,pKi,[26],5.38
COc1ccc(C2(C(=O)OCCN3CCC(c4ccccc4)CC3)CCCC2)cc1,pKi,[1],7.50
